In ChEMBL document CHEMBL3351250, “Modified salicylanilide and 3-phenyl-2H-benzo[e][1,3]oxazine-2,4(3H)-dione derivatives as novel inhibitors of osteoclast differentiation and bone resorption” (J Med Chem, 2014):
Active and inactive are the calls of the source. The rule behind the calls is not given here.

Columns and labels:
[1] = Cytotoxicity against mouse RAW264.7 cells assessed as survival rate at 10 uM after 24 hrs by MTT assay; type: cell-based; details: read-out: Activity
Summary of the method: (§1)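 Cells at 1 × 10⁴/well in DMEM + 10% FBS, exposed to compounds for 24 h at 37 °C, 5% CO₂. After PBS washes, MTT (0.5 mg/mL in medium) added for 1 h at 37 °C; formazan dissolved in DMSO, absorbance read at 540 nm. Viability expressed as % of DMSO control; CC₅₀ is the concentration giving 50% loss of mean viability (N = 3).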

[2] = Cytotoxicity against mouse RAW264.7 cells assessed as reduction in survival rate after 24 hrs by MTT assay; type: cell-based; summary of the method: as §1
RAW264.7 [3] = test: Inhibition of RANKL-induced osteoclastogenesis in mouse RAW264.7 cells assessed as TRAP+ multinucleated cells level at 10 uM incubated for 4 days by TRAP staining assay; type: functional; parameters: scale not given: the % may be the effect or the level left
Summary of the method: (§2)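 Cells plated at 1 × 10³ (96-well) or 5 × 10⁴ (48-well) in α-MEM with 10% FBS, 2 mM […], 100 ng/mL recombinant murine RANKL and compound for 4 days; medium changed on day 2. Fixed in acetone/citrate/formaldehyde for 5 min and TRAP-stained. TRAP⁺ cells with >5 nuclei counted by light microscopy, expressed as % of the RANKL-only group.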

RAW264.7 [4] = test: Inhibition of RANKL-induced osteoclastogenesis in mouse RAW264.7 cells assessed as TRAP+ multinucleated cells level incubated for 4 days by TRAP staining assay; type: functional, cell-based; details: RAW264.7, 96 h
Summary of the method: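 RAW264.7 cells in α-MEM with 10% FBS, 2 mM […], 100 ng/mL recombinant soluble murine RANKL and a range of compound concentrations for 4 days, with medium changed on day 2. Cells fixed in acetone/citrate/formaldehyde for 5 min and TRAP-stained. Cells with >5 nuclei counted by light microscopy and expressed as % of RANKL-only; IC50 is 50% inhibition.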

RAW264.7 [5] = test: Cytotoxicity against mouse RAW264.7 cells assessed as survival rate at 5 and 10 uM after 24 hrs by MTT assay; type: cell-based; details: raw264.7, 24 h; summary of the method: as §1
RAW264.7 [6] = test: Inhibition of RANKL-induced osteoclastogenesis in mouse RAW264.7 cells assessed as TRAP+ multinucleated cells level at 5 uM incubated for 4 days by TRAP staining assay; type: functional; parameters: scale not given: the % may be the effect or the level left; summary of the method: as §2
RAW264.7 [7] = test: Inhibition of RANKL-induced osteoclastogenesis in mouse RAW264.7 cells assessed as TRAP+ multinucleated cells level at […] incubated for 4 days by TRAP staining assay; type: functional; parameters: scale not given: the % may be the effect or the level left
RAW264.7 [8] = test: Inhibition of RANKL-induced osteoclastogenesis in mouse RAW264.7 cells assessed as reduction in TRAP activity incubated for 4 days by TRAP staining assay; type: functional, cell-based; details: for IC50: RAW264.7, 96 h
Summary of the method: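 RAW264.7 cells were RANKL-differentiated (100 ng/mL recombinant soluble murine RANKL in α-MEM/10% FBS, compounds at various concentrations, 4 days, medium changed day 2). TRAP activity was read with 2 mg/mL 4-nitrophenyl phosphate in 0.09 M citrate buffer for 15 min at 37 °C, stopped with 0.1 N NaOH. Expressed as % of RANKL-only; IC50 is 50% inhibition.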

RAW264.7 [9] = test: Inhibition of RANKL-induced NFATc1 mRNA expression in mouse RAW264.7 cells at 5 to […] pre-treated for 1 hr before RANKL stimulation measured after 24 to 48 hrs by RT-PCR method; type: functional, cell-based
RAW264.7 [10] = test: Inhibition of RANKL-induced c-fos mRNA expression in mouse RAW264.7 cells at 5 to […] pre-treated for 1 hr before RANKL stimulation measured after 24 to 48 hrs by RT-PCR method; type: functional, cell-based
RAW264.7 [11] = test: Inhibition of RANKL-induced DC-STAMP mRNA expression in mouse RAW264.7 cells at 5 to […] pre-treated for 1 hr before RANKL stimulation measured after 24 to 48 hrs by RT-PCR method; type: functional, cell-based
RAW264.7 [12] = test: Inhibition of RANKL-induced TRAP mRNA expression in mouse RAW264.7 cells at 5 to […] pre-treated for 1 hr before RANKL stimulation measured after 24 to 48 hrs by RT-PCR method; type: functional, cell-based
RAW264.7 [13] = test: Inhibition of RANKL-induced cathepsin K mRNA expression in mouse RAW264.7 cells at 5 to […] pre-treated for 1 hr before RANKL stimulation measured after 24 to 48 hrs by RT-PCR method; type: functional, cell-based
RAW264.7 [14] = test: Inhibition of RANKL-induced MMP9 mRNA expression in mouse RAW264.7 cells at 5 to […] pre-treated for 1 hr before RANKL stimulation measured after 24 to 48 hrs by RT-PCR method; type: functional, cell-based
RAW264.7 [15] = test: Inhibition of RANKL-induced NFATc1 protein expression in mouse RAW264.7 cells nuclear extracts at 5 to […] pre-treated for 1 hr before RANKL stimulation measured after 24 hrs by Western blotting method; type: functional, cell-based
RAW264.7 [16] = test: Inhibition of RANKL-induced NFkappaB protein expression in mouse RAW264.7 cells nuclear extracts at 5 to […] pre-treated for 1 hr before RANKL stimulation measured after 24 hrs by Western blotting method; type: functional, cell-based
RAW264.7 [17] = test: Inhibition of RANKL-induced NFkappaB protein expression in mouse RAW264.7 cells nuclear extracts assessed as NFkappaB level at 5 uM pre-treated for 1 hr before RANKL stimulation measured after 24 hrs by Western blotting method relative to TBP protein; type: functional
Summary of the method: (§3)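 Cells (1 × 10⁶ per 6 cm plate) attached 24 h in DMEM/10% FBS. Pretreated with compound in α-MEM/10% FBS for 1 h, then RANKL 100 ng/mL for 24 h. Nuclear extracts (18 μg) run on 12% SDS-PAGE and blotted with monoclonal anti-NFATc1 or anti-NF-κB (1:1000, 12 h, 4 °C) plus HRP secondary, ECL detection. Band signal normalized to TATA-box binding protein.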

RAW264.7 [18] = test: Inhibition of RANKL-induced NFkappaB protein expression in mouse RAW264.7 cells nuclear extracts assessed as NFkappaB level at […] pre-treated for 1 hr before RANKL stimulation measured after 24 hrs by Western blotting method relative to TBP protein; type: functional
RAW264.7 [19] = test: Inhibition of RANKL-induced NFATc1 protein expression in mouse RAW264.7 cells nuclear extracts assessed as NFATc1 level at 5 uM pre-treated for 1 hr before RANKL stimulation measured after 24 hrs by Western blotting method relative to TBP protein; type: functional; summary of the method: as §3
RAW264.7 [20] = test: Inhibition of RANKL-induced NFATc1 protein expression in mouse RAW264.7 cells nuclear extracts assessed as NFATc1 level at […] pre-treated for 1 hr before RANKL stimulation measured after 24 hrs by Western blotting method relative to TBP protein; type: functional
RAW264.7 [21] = test: Inhibition of RANKL-induced bone resorption in mouse RAW264.7 cells incubated for 4 days by toluidine blue staining based pit formation assay; type: functional, cell-based
Summary of the method: (§4)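 Seeded at 1 × 10⁴/well onto dentine slices in α-MEM/10% FBS with 100 ng/mL RANKL plus compound. Medium with compound renewed every 2 days. On day 4, cells removed with 1 M ammonium hydroxide, slices stained with 0.1% toluidine blue, pits imaged by light microscopy. Resorbed area expressed as fraction of total area; significance versus the RANKL-only group.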

RAW264.7 [22] = test: Inhibition of RANKL-induced bone resorption in mouse RAW264.7 cells assessed as reduction in resorbed area at 2.5 to 10 uM incubated for 4 days by toluidine blue staining based pit formation assay; type: functional, cell-based; summary of the method: as §4
[23] = Toxicity in mouse MC3T3-E1 cells assessed as effect on osteoblast differentiation by measuring ALP activity at […] incubated for 14 days in presence of beta-glycerol phosphate and ascorbic acid; type: cell-based; details: mc3t3-e1, 336 h
[24] = Toxicity in mouse MC3T3-E1 cells assessed as effect on osteoblast differentiation by measuring ECM calcification activity at […] incubated for 14 days in presence of beta-glycerol phosphate and ascorbic acid by Alizarin red S staining method; type: cell-based; details: mc3t3-e1, 336 h
RAW264.7 [25] = test: Inhibition of RANKL-induced osteoclastogenesis in mouse RAW264.7 cells assessed as TRAP+ multinucleated cells level at 2.5 uM incubated for 4 days by TRAP staining assay; type: functional; parameters: scale not given: the % may be the effect or the level left; summary of the method: as §2

Compound	viability at 24 h, 10 µM [1] [%]	CC50 at 24 h [2] [µM]	Activity (RAW264.7 [3]) [%]	IC50 (RAW264.7 [4]) [µM]	Activity (RAW264.7 [5])	Activity (RAW264.7 [6]) [%]	Activity (RAW264.7 [7]) [%]	inhibition (RAW264.7 [8])	IC50 (RAW264.7 [8]) [µM]	inhibition (RAW264.7 [9])	inhibition (RAW264.7 [10])	inhibition (RAW264.7 [11])	inhibition (RAW264.7 [12])	inhibition (RAW264.7 [13])	inhibition (RAW264.7 [14])	inhibition (RAW264.7 [15])	inhibition (RAW264.7 [16])	fold change (FC) (RAW264.7 [17])	fold change (FC) (RAW264.7 [18])	fold change (FC) (RAW264.7 [19])	further results
O=c1oc2ccccc2c(=O)n1-c1ccc(Cl)cc1F	97.9	26.5	19.7	7.1	Non-toxic	74.6	45.9	Dose-dependent effect	10.6	Active	Active	Active	Dose-dependent effect	Dose-dependent effect	Dose-dependent effect	Dose-dependent effect	Dose-dependent effect	0.77	0.73	0.99	fold change (FC) (RAW264.7 [20]): 0.76; inhibition (RAW264.7 [21]): Dose-dependent effect; inhibition (RAW264.7 [22]): Active; Activity [23]: Non-toxic; Activity [24]: Non-toxic
O=c1oc2ccccc2c(=O)n1-c1ccc(I)cc1F	91.4	23.6	1.8	4.9	Non-toxic	49.1	29.1	Dose-dependent effect	7.3	Active	Active	Active	Dose-dependent effect	Dose-dependent effect	Dose-dependent effect	Dose-dependent effect	Dose-dependent effect	0.75	0.58	0.76	Activity (RAW264.7 [25]): 74.1%; fold change (FC) (RAW264.7 [20]): 0.72; inhibition (RAW264.7 [21]): Dose-dependent effect; inhibition (RAW264.7 [22]): Active; Activity [23]: Non-toxic; Activity [24]: Non-toxic
